Source: PubChem BioAssay (Johns Hopkins Ion Channel Center)
An excerpt weighted towards active compounds, which were near 3.8% of everything screened.
KCNQ1 pot: potentiators or activators of human KCNQ1 potassium channel | CHO-K1 KCNQ1, thallium flux FluxOR fluorescence; active compounds read high | B-score at 10 µM | actives 0.35% (n = 310,000) | AID 2648 | P51787;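 active means fluorescence ratio B-score, a plate-corrected score, at least three library SD, with initial intensity B-score within 5 SD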
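assay system = KCNQ1-transfected CHO-K1 cells | medium = assay buffer with matched DMSO | probe or stimulus = depolarizing K+/Tl+ stimulus, K2SO4 and Tl2SO4 each 12.5 mM in 5x stock | dosing = single dose | incubation = dye 90 min, compound 20 min, room temperature | detection = kinetic FluxOR fluorescence, 10 s baseline plus 110 s post-stimulus | evaluation = ratio B score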
Kir21 block: blocks the mouse Kir2.1 inward-rectifier potassium channel | HEK293-Kir2.1, FluxOR thallium flux fluorescence; active compounds read low | actives 0.85% (n = 310,000) | B-score at 10 µM | AID 1672 | P35561;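 active means fluorescence ratio B-score at or below minus 3 SD of library scores, with starting-brightness B-score within 2 SD, cut at about -4.2 in these data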;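 further: channel flux triggered by added potassium and thallium sulfate stimulus; B-score of peak minus minimum fluorescence over baseline after thallium stimulus; more negative B-score means stronger Kir2.1 block with less thallium influx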
KCNK3 block: human KCNK3 channel inhibition, primary screen | O14649 | CHO-KCNK3 thallium flux, FluxOR fluorescence; active compounds read low | B-score at 10 µM | actives 0.84% (n = 340,000) | AID 602410;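 active means B-score under library mean minus 4 SD, starting fluorescence ratio at most library mean plus 5 SD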;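 further: more negative B-score means stronger inhibition of thallium flux through KCNK3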
Target sequence (O14649 whole entry, looked up): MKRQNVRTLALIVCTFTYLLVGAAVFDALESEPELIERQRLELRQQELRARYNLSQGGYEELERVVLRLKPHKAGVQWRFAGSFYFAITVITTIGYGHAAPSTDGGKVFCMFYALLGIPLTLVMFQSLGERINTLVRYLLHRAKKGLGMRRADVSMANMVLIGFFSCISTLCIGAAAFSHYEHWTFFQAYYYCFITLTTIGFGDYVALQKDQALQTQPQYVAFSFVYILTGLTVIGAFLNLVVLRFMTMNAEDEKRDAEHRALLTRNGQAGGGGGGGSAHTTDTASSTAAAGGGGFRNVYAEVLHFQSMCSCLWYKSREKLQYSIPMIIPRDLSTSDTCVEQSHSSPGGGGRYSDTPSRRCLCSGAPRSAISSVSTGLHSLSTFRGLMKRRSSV
KCNQ1 inh: human KCNQ1 channel inhibition; P51787; CHO-K1 KCNQ1, FluxOR thallium flux fluorescence; active compounds read high; B-score at 10 µM; actives 1.3% (n = 310,000); AID 2642;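 active means compounds whose thallium flux B-score, printed positive for inhibition, exceeds three library SD while starting fluorescence stays within three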;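 further: channel opened by potassium depolarization with thallium stimulus after 20 min compound exposure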
KCNK9 block: human KCNK9 channel inhibition; Q9NPC2; HEK293 KCNK9, FluxOR thallium flux fluorescence; active compounds read low; B-score at 10 µM; actives 1.2% (n = 310,000);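 active means ratio B-score over 3 SD below the library mean, with starting fluorescence within 5 SD of its mean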;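 further: negative B-score means less thallium flux so channel inhibition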
hERG rescue: hERG (human) protection from proarrhythmic block. actives 0.51% (n = 310,000). Q12809. activation (rescue from dofetilide block), less the hit threshold, % at 10 µM. CHO-hERG, FluxOR thallium flux, dofetilide IC70 present;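 active means activation above the mean of controls blocked by dofetilide plus 5 SD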;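 further: thallium influx through hERG after potassium depolarization seen as dye fluorescence rise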
* = called active by the depositor.

How did CC1CC(C)(C)CC2(C1)NC(=O)N(CC(=O)N1CCN(Cc3ccc(C#N)cc3)CC1)C2=O (stereo not drawn) do in these assays?
KCNK3 block: inactive

What do the screens show for `CN(C(=O)c1cccc(COc2ccc(Cl)cc2Cl)c1)c1ccccc1`?
KCNQ1 pot: inactive; Kir21 block: -5.98*; KCNK3 block: inactive; KCNQ1 inh: inactive; KCNK9 block: inactive; hERG rescue: -11.7

What do the screens show for `CN(CCCNC(=O)CCCOc1cc(=O)n(C)c2ccccc12)Cc1ccccc1`?
KCNQ1 pot: 8*; Kir21 block: 0.57; KCNK3 block: inactive; KCNQ1 inh: inactive; KCNK9 block: inactive; hERG rescue: -7.5

Results for CC(NC(=O)/C(C#N)=C/c1ccc(Cl)c([N+](=O)[O-])c1)c1ccccc1 (stereo not drawn) ?
KCNQ1 pot: inactive; Kir21 block: -5.48*; KCNQ1 inh: inactive; KCNK9 block: inactive; hERG rescue: -18.2

What do the screens show for `COc1ccc(C(c2nnnn2C(C)(C)C)N2CCN(c3nc4ccccc4s3)CC2)cc1` (stereo not drawn)?
KCNQ1 pot: inactive; Kir21 block: 0.13; KCNK3 block: inactive; KCNQ1 inh: inactive; KCNK9 block: -7.11*; hERG rescue: -10.2

How did CC1(C)C(Cl)C(=O)C(C(=O)c2ccccc2)C(=O)C1Cl (stereo not drawn) do in these assays?
KCNQ1 pot: inactive; Kir21 block: -0.05; KCNK3 block: inactive; KCNQ1 inh: inactive; KCNK9 block: inactive; hERG rescue: -4.8

How did COc1cc2c(cc1OC)C(c1ccc([N+](=O)[O-])cc1)N(C(C)=O)CC2 (stereo not drawn) do in these assays?
KCNQ1 pot: inactive; Kir21 block: 0.29; KCNK3 block: inactive; KCNQ1 inh: inactive; KCNK9 block: inactive; hERG rescue: 9.4*

How did Cc1ccc(OCC(=O)NNC(=S)NC(=O)C2CC2)c(C)c1 do in these assays?
KCNQ1 pot: inactive; Kir21 block: 0.25; KCNK3 block: inactive; KCNQ1 inh: inactive; KCNK9 block: inactive; hERG rescue: -9.9

What do the screens show for `Cc1ccc(OCC(=O)NNC(=S)NC(=O)C(C)(C)C)c(Br)c1`?
KCNQ1 pot: 9*; Kir21 block: -1.58; KCNK3 block: inactive; KCNQ1 inh: inactive; KCNK9 block: inactive; hERG rescue: -5.2

How did CN1CCN(c2ccccc2NC(=O)c2ccc(Br)o2)CC1 do in these assays?
KCNQ1 pot: inactive; Kir21 block: -2.02; KCNK3 block: inactive; KCNQ1 inh: inactive; KCNK9 block: inactive; hERG rescue: -3.2

Results for CCOC(=O)Cn1c(=N)n(CCOc2ccc(Br)cc2)c2ccccc21 ?
KCNQ1 pot: inactive; Kir21 block: -6.39*; KCNK3 block: inactive; KCNQ1 inh: inactive; KCNK9 block: inactive; hERG rescue: -22.1

How did CCc1noc(C)c1C(=O)N(Cc1ccccc1)c1c(N)n(CCOC)c(=O)[nH]c1=O do in these assays?
KCNQ1 pot: inactive; Kir21 block: 0.55; KCNK3 block: inactive; KCNQ1 inh: inactive; KCNK9 block: inactive; hERG rescue: -15.3

What do the screens show for `CN(C)CCNC(=O)C1(O)c2cc(Br)ccc2NC(=O)N1c1ccc(Cl)cc1` (stereo not drawn)?
KCNQ1 pot: inactive; Kir21 block: -0.72; KCNK3 block: inactive; KCNQ1 inh: inactive; KCNK9 block: inactive; hERG rescue: -11.7

How did CCc1sc(C(=O)Nc2cccc(-n3cnnn3)c2)cc1C do in these assays?
KCNK3 block: inactive

How did Cc1cccc(CSCCNC(=O)CSCc2ccc([N+](=O)[O-])cc2)c1 do in these assays?
KCNQ1 pot: inactive; Kir21 block: -0.89; KCNK3 block: inactive; KCNQ1 inh: inactive; KCNK9 block: inactive; hERG rescue: -2.5

What do the screens show for `S=c1nc(Cc2ccccc2)[nH]c2ccccc12`?
KCNQ1 pot: 48*; Kir21 block: -0.58; KCNK3 block: inactive; KCNQ1 inh: inactive; KCNK9 block: inactive; hERG rescue: 44.1*

How did Cc1ccc(NC(=O)CC(O)(C(F)(F)F)C(F)(F)F)c(Br)c1 do in these assays?
KCNQ1 pot: inactive; Kir21 block: 2.38; KCNK3 block: inactive; KCNQ1 inh: 6*; KCNK9 block: inactive; hERG rescue: -10.6

How did CCn1cc(C(=O)OCC(=O)OC2CC(C)CCC2C(C)C)c(=O)c2ccc(C)nc21 (stereo not drawn) do in these assays?
KCNQ1 pot: inactive; Kir21 block: -2.91; KCNK3 block: -11.1*; KCNQ1 inh: inactive; KCNK9 block: inactive; hERG rescue: -18.2

How did Cc1ccc(CN2CCSc3ccc(C(=O)NCC4CCCO4)cc32)cc1 (stereo not drawn) do in these assays?
KCNQ1 pot: inactive; Kir21 block: -0.03; KCNK3 block: inactive; KCNQ1 inh: inactive; KCNK9 block: inactive; hERG rescue: -6.0

How did CCc1nc(SCC(=O)NNC(=O)c2ccc(OC)cc2)c2ccccc2n1 do in these assays?
KCNQ1 pot: inactive; Kir21 block: 1.16; KCNK3 block: inactive; KCNQ1 inh: inactive; KCNK9 block: inactive; hERG rescue: -0.9

How did CSc1ccccc1NC(=O)c1cccc(S(=O)(=O)N2CCN(C)CC2)c1 do in these assays?
KCNQ1 pot: inactive; Kir21 block: 1.61; KCNK3 block: inactive; KCNQ1 inh: inactive; KCNK9 block: inactive; hERG rescue: -8.8

What do the screens show for `CC(C)(C)c1ccc(OCCC(=O)OCC(=O)NC2CCCCC2)cc1`?
KCNQ1 pot: inactive; Kir21 block: -1.02; KCNK3 block: inactive; KCNQ1 inh: inactive; KCNK9 block: inactive; hERG rescue: -9.1

How did COc1ccc(Cl)cc1NC(=O)C(C)N(C)Cc1ccc(C(F)(F)F)cc1 (stereo not drawn) do in these assays?
KCNQ1 pot: inactive; Kir21 block: 0.76; KCNK3 block: inactive; KCNQ1 inh: inactive; KCNK9 block: -7.41*; hERG rescue: -16.7

How did CN(C)S(=O)(=O)N(Cc1ccc(Br)cc1)c1ccccc1 do in these assays?
KCNQ1 pot: inactive; Kir21 block: -2.64; KCNK3 block: inactive; KCNQ1 inh: inactive; KCNK9 block: -7.43*; hERG rescue: -8.2

How did Cc1cc(NC(=O)c2ccccc2C)ccc1NC(=O)c1ccccc1Cl do in these assays?
KCNQ1 pot: inactive; Kir21 block: -0.03; KCNK3 block: inactive; KCNQ1 inh: inactive; KCNK9 block: inactive; hERG rescue: -7.4

What do the screens show for `CCCn1c(NCc2c[nH]c3ccccc23)nc2ccccc21`?
KCNQ1 pot: inactive; Kir21 block: -7.4*; KCNK3 block: inactive; KCNQ1 inh: inactive; KCNK9 block: inactive; hERG rescue: -15.1

Results for Cc1ccc(N(CC(=O)NC2CCCC2)C(=O)CNC(=O)c2cccs2)c(C)c1 ?
KCNQ1 pot: inactive; Kir21 block: -0.84; KCNK3 block: inactive; KCNQ1 inh: inactive; KCNK9 block: inactive; hERG rescue: -3.9

What do the screens show for `Cc1cc(/C=N/n2c(COc3ccccc3C)nc3ccccc3c2=O)c(O)c([N+](=O)[O-])c1`?
KCNQ1 pot: inactive; Kir21 block: 1.71; KCNK3 block: inactive; KCNQ1 inh: 14*; KCNK9 block: inactive; hERG rescue: -16.6

What do the screens show for `Cc1nn(-c2cccc(Cl)c2)c(Cl)c1/C=N/NC(=O)c1cccnc1`?
KCNQ1 pot: inactive; Kir21 block: 1.31; KCNK3 block: inactive; KCNQ1 inh: inactive; KCNK9 block: -7.43*; hERG rescue: -9.3
